These results are taken from ChEMBL document CHEMBL4513216, “Probing the Open Global Health Chemical Diversity Library for Multistage-Active Starting Points for Next-Generation Antimalarials” (ACS Infect Dis, 2020).

A short description of the data set: Toxicity liver stage against HepG2, at 10uM. In kind it is cell-based. Also noted: test concentration 10 uM, cell line HepG2-A16-CD81EGFP. The conditions noted are these: human, HepG2-A16-CD81EGFP cells; read-out: INHIBITION
The method in brief:
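Uninfected HepG2-A16-CD81EGFP cells, 3 × 10^3 per well, 1536-well, plated on prespotted compound at 10 μM final, parasite-free screening media added to match infected plates; puromycin 10 μM positive, DMSO 0.5% negative; run in parallel with 48 h PbLuc assay at 37 °C, 5% CO2; viability by CellTiter-Glo luminescence, normalized to controls.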
Turning to `COC(=O)c1ccc(Cn2nc(C)cc2C)cc1`, the cytotoxicity at 10 µM was 10.8%.

With `COC(=O)c1cccc2nc([C@H]3CCN(Cc4ccccc4F)C3)oc12`, the cytotoxicity at 10 µM was -5.46%. Next, `Cc1cccc(O[C@H]2COCCN(Cc3sc(C)nc3C)C2)n1`: -1.5%; `CCOCCNC(=O)c1cccnc1Sc1cc(OC)ccc1OC`: 0.354%; `Cc1cc(=O)n(CCNC(=O)c2ccccc2Cl)cn1`: -5.07%. As for `CNC(=O)c1nc2c(s1)CCN(C(=O)c1ccc(OC)cc1)CC2`, the cytotoxicity at 10 µM worked out at 0.428%. Next, `COCc1ncn2c1CN(S(=O)(=O)c1cccc(F)c1)CC2`: 4.06%; `O=C(NCCCN1CCCC1=O)c1nc(-c2ccc3[nH]ccc3c2)no1`: -3.43%.

Regarding `CC(C)n1[nH]c(=O)c2c1NC(=O)CC2c1cccc2cccnc12` (stereo not drawn), the cytotoxicity at 10 µM was 2.83%. `Cn1nc(CNC(=O)C2CC2)cc1C1CC1`: the cytotoxicity at 10 µM stood at 1.96%.

For `CCn1cc(C(=O)N2CCOCC2)cn1`, the cytotoxicity at 10 µM came to 0.805%.

For the compound `O=C(Nc1cc(-c2cccnc2)no1)C1CCCCC1`, the cytotoxicity at 10 µM is 0.171%.

In the case of `CNc1ncc(CN(C)CCN2CCCCC2)cn1`, the cytotoxicity at 10 µM worked out at 17.7%.

Turning to `CC(C)N1CCC(Cc2cncc(-c3cccc(C(=O)O)c3)n2)C1` (stereo not drawn), the cytotoxicity at 10 µM stood at 9.11%. For `Cn1cc(C2CCCN2C(=O)c2cnc(-c3ccccn3)s2)cn1` (stereo not drawn) the value was -8.1%; for `COc1ccc(OCCN(C)S(=O)(=O)N2CCOCC2)cc1`, 3.11%. For `CCS(=O)(=O)CCSc1ccc(Br)cc1` the value was -7%; for `CN(Cc1cc(Br)cn1C)C(=O)c1cccnc1`, -5.95%; for `Cc1nc(CN2CCCN(C(=O)c3cccn3C)CC2)cs1`, -2.06%. For `c1cnc(-c2nc(C3CCOC3)no2)cn1` (stereo not drawn) the value was 7.09%; for `COc1cc(C(C)=O)ccc1OCC(=O)N(CC(C)C#N)C1CC1` (stereo not drawn), -2.45%; for `CC(Cn1cccn1)NC(=O)Nc1ccc(N2CCCC2)nc1` (stereo not drawn), -0.708%. With `CN(CC(N)=O)Cc1ccc(F)cc1Cl`, the cytotoxicity at 10 µM is -3.53%. For `CC(C)c1cc(NC(=O)CN2CCc3nn(C)c(=O)cc3C2)on1`, the cytotoxicity at 10 µM was -4.44%. Next, `COc1ccc(NC(=O)N(CCO)Cc2ccsc2)cc1`: 1.37%; `CCCc1cc(N2CCCC2Cn2cc(C)cn2)n2ncnc2n1` (stereo not drawn): 3.04%; `NS(=O)(=O)CCN1CCOC(c2ccsc2)C1` (stereo not drawn): 5.31%. Take `Cc1cc(C)c2c(c1)C(NC(=O)CSCc1ccncc1)CCO2` (stereo not drawn): the cytotoxicity at 10 µM is 4.17%. For `Cc1ncc(COc2ccc(N(C)S(C)(=O)=O)cc2)s1` the value was 5.89%; for `COc1ccc(C(C)Nc2ncc(C(N)=O)cc2Cl)cc1OC` (stereo not drawn), 3.54%; for `CC(C#N)NS(=O)(=O)c1ccc2c(c1)N(C)CCC2` (stereo not drawn), -4.28%. For `Cc1nc(-c2ccsc2)ccc1C(=O)O` the value was -13.8%. Take `Cc1ccccc1[C@@H]1CN(CCOCCO)C[C@H]1C(=O)O`: the cytotoxicity at 10 µM was -4.54%. For `CCc1nc(NC(=O)NCCc2cscn2)nn1C`, the cytotoxicity at 10 µM amounted to 2.31%. For `CN(Cc1cc(-c2cccnc2)no1)C(=O)C1CCCN1S(C)(=O)=O` (stereo not drawn) the value was -2.54%. Next, `CCCn1ccnc1CN1CCCC(O)(CN2CCCC2)C1` (stereo not drawn): -2.69%; `COc1ccc(CN2CCN(c3nccnc3OC)CC2=O)cc1`: 2.82%.

For the compound `CCC(=O)N1CCc2[nH]cnc2C12CCN(C1CCOCC1)CC2`, the cytotoxicity at 10 µM is -6.47%. For `CC(NC(=O)c1cc2n(n1)CCCN(C(C)C)C2)c1cn2ccsc2n1` (stereo not drawn) the value was -3.39%; for `CC(C)c1ccc(CN2CCCC3(CC2)CN(C)C(=O)O3)cc1` (stereo not drawn), -3.44%; for `CSCC[C@H](NC(C)=O)c1nc(Cc2ccccc2)n[nH]1`, 5.06%.

In the case of `Cc1nc(CN2CCN(C(=O)COc3c(C)ccc(C)c3C)CC2)no1`, the cytotoxicity at 10 µM is -1.4%.

With `Cc1cccc2[nH]c(C3CCCN3Cc3ccc(CO)o3)nc12` (stereo not drawn), the cytotoxicity at 10 µM was 10.3%. On to `NC(=O)CCN1CCc2onc(-c3ccccc3F)c2C1`, for which the cytotoxicity at 10 µM worked out at 5.21%. For `Cc1ccc2cc(CN(C)Cc3nccs3)c(=O)[nH]c2c1` the value was 2.91%; for `COc1nccnc1N1CCCC2(C1)C(=O)N(C)c1ccccc12` (stereo not drawn), -6.47%. Turning to `O=C(CCCc1ccc(Cl)cc1)N1CCN(C(=O)c2ccc[nH]2)CC1`, the cytotoxicity at 10 µM came to 10.7%. As to `CN(CCN1CCCCCC1)C(=O)c1cc(CN2CCC(O)CC2)on1`, the cytotoxicity at 10 µM was -17.5%. For `CC(C)CN1CCC(c2nc3c([nH]2)CC(C)(C)CNC3=O)C1` (stereo not drawn), the cytotoxicity at 10 µM is -10.6%. For `CCOCC(O)CN1CCN(C(=O)c2ccc(OC)cc2)CC1` (stereo not drawn) the value was 5.22%; for `Cc1nn(CC(C)C)c(N(C)C)c1CNCc1ccc(CO)c(F)c1`, -14.4%; for `COCC(=O)NC(C)c1cccc(Br)c1` (stereo not drawn), -8.13%. Next, `CCC(C)NC(=O)CS(=O)(=O)Cc1cc(Cl)c2c(c1)OCCCO2` (stereo not drawn): 2.19%; `CS(=O)(=O)c1ccc(CNC(=O)N2CCC(C(N)=O)CC2)cc1`: -3.78%; `O=C(Cc1ccc2c(c1)OCCO2)NC1CC1`: -11.2%. Next, `O=C(Cc1ccc(F)c(Br)c1)NC1CCN(CC(F)F)CC1`: -22%. Regarding `Cc1cn2c(n1)CCC(NC(=O)c1cc[nH]n1)C2` (stereo not drawn), the cytotoxicity at 10 µM is -8.06%.

Consider `O=C(NCc1nncn1-c1ccccc1)C1CCCCC1`, for which the cytotoxicity at 10 µM was -22.1%. For `CCc1nc(C2CCCN2C(=O)CCCn2cncn2)no1` (stereo not drawn) the value was -11.4%; for `CS(=O)(=O)N1CCC(NC(=O)COc2ccc(Cl)cc2)CC1`, -4.05%; for `Cc1cc(C)n(C2CCCN(C(=O)c3cc(C(N)=O)cs3)C2)n1` (stereo not drawn), -11.4%. As to `CCc1n[nH]c(C2CN(C(=O)c3ccc4c(c3)COC4)CCO2)n1` (stereo not drawn), the cytotoxicity at 10 µM is -1.63%. Next, `Cc1ccc(CN(CC(=O)N2CCOC(C)C2)C2CC2)cc1` (stereo not drawn): -11.9%. For `CCc1nc(CN2CCCN(C(=O)COC)CC2)cs1` the value was -18.9%; for `COCCN1CCC2(COCCN(C(=O)Cc3cccs3)C2)C1` (stereo not drawn), 4.29%. As to `CN(C)S(=O)(=O)N1CCC2(CC1)CC(Oc1ccccn1)CO2` (stereo not drawn), the cytotoxicity at 10 µM was -133%. Next, `Cc1occc1C(=O)N1CCC2(CCCN(Cc3cccs3)C2)C1` (stereo not drawn): 4.3%; `CS(=O)(=O)N1CCOCC2(CN(Cc3ccccn3)CCO2)C1` (stereo not drawn): 3.42%. For `O=C(c1ccnnc1)N1C[C@@H]2C[C@@H](c3nc(C4CC4)cs3)O[C@@H]2C1` the value was -124%; for `COc1cccc(-c2n[nH]cc2CNC2CCN(C(C)C)CC2)c1`, 0.353%; for `COCCOCC(=O)N1C[C@@H]2CC[C@H]1CN(C1Cc3ccccc3C1)C2`, -9.04%. As to `CN(C)C(=O)N1C[C@H]2CC[C@@H](C1)N(S(=O)(=O)c1cccnc1)C2`, the cytotoxicity at 10 µM is -6.55%. Regarding `O=C(CC1CCCC1)N1C[C@@H]2C[C@@H]1CN2`, the cytotoxicity at 10 µM was -0.714%.
